For 15 compounds, normalized ATPase activity results are on record in PubChem BioAssay AID602232 (The Scripps Research Institute Molecular Screening Center, 2012).

A number with no mark means an inactive call. Active and inactive are the calls of the source.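 Rule for the calls: active = normalized ATPase activity over 10% above control, with a t-test p below 0.05 against the vehicle group; inactive = the rest.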

The experiment can be described thus: calcium sensitizers of cardiac myofibril ATPase, mechanism study for cardiac RTF activator project, biochemical, absorbance, porcine cardiac myofibrils, powder samples (AID 602232). Conditions: phosphate absorbance 660 nm, at 10 µM, active compounds read high. An outline of the steps:
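Buffer or medium: pH 7.0 pCa buffer at half-maximal calcium; read-out: ATPase activity relative to DMSO wells; also added: 3.02 mM ATP; times: 5 min compound preincubation, then 7 min ATPase reaction, 25 °C; benchmarks: DMSO-treated wells as reference; repeats: five replicate wells per compound; detection: phosphate absorbance at 660 nm, Fiske-Subbarow reagent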
On to `CCOC(=O)c1sc(N)c(C#N)c1COC(=O)CNC(=O)c1cc(OC)c(OC)c(OC)c1`, for which the normalized ATPase activity is 1.11 (active).

As for `CN1CCN(CCCN2c3ccccc3Sc3ccc(C(F)(F)F)cc32)CC1`, the normalized ATPase activity was 0.986.

With `COc1ccccc1NS(=O)(=O)c1cc([N+](=O)[O-])ccc1N/N=C/c1c(C)[nH]c2ccccc12`, the normalized ATPase activity is 1.08.

`CCN1C(=O)/C(=C/C=C2/SCCN2C)SC1=S`: the normalized ATPase activity was 1.07.

As to `S=C(Nc1ccc(N2CCOCC2)cc1)Nc1ccc2nc(-c3ccco3)c(-c3ccco3)nc2c1`, the normalized ATPase activity is 1.06.

Turning to `COc1ccc(OC)c(/C=C2\N=C(c3ccccc3)OC2=O)c1`, the normalized ATPase activity was 1.03.

Take `COc1ccc(-c2nc3ccc(C4=NNC(=O)CC4C)cc3[nH]2)cc1` (stereo not given): the normalized ATPase activity was 1.05.

Consider `Cc1ccc(/C=C2\Oc3c(ccc(O)c3CN3CCN(CCO)CC3)C2=O)cc1`, for which the normalized ATPase activity was 0.928.

Consider `CCOC(=O)c1cc2n(c1N)-c1ccccc1C2=O`, for which the normalized ATPase activity was 1.03.

Regarding `CCN(CC)c1ccc(/C=c2\sc3nc4ccccc4n3c2=O)c(O)c1`, the normalized ATPase activity is 0.988.

Consider `Cc1cccn2c(=O)c(/C=C3\SC(=S)N(CC(C)C)C3=O)c(NCCCOC(C)C)nc12`, for which the normalized ATPase activity was 1.11 (active).

Consider `CCN1C(=O)/C(=C/N2CCc3ccccc32)SC1=S`, for which the normalized ATPase activity is 0.984.

With `CCN(CC)c1ccc(/C=C2\SC(N)=NC2=O)cc1`, the normalized ATPase activity is 0.992.

On to `CCCN1CCc2c(sc(NC(=S)NC(=O)c3ccccc3)c2C#N)C1`, for which the normalized ATPase activity was 0.984.

For the compound `CC(C)COCC(CN(Cc1ccccc1)c1ccccc1)N1CCCC1` (stereo not given), the normalized ATPase activity is 1.05.
